Assay results: the EternaBench riboswitch data

Tested on: MS2 coat protein
Assay: apparent Kd, MS2 coat protein; higher = weaker binding; RNA-MaP array; FMN 200 µM where present
Procedure, shortened: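 On Illumina sequencing-chip clusters, designs were transcribed by stalled E. coli RNA polymerase and titrated with SNAP-549-labelled MS2 coat protein (0.7 or 1.5 nM, doubling to 3 µM), without and then with constant ligand, in 100 mM Tris-HCl pH 7.5, 80 mM KCl, 4 mM MgCl2, BSA, DTT, yeast tRNA and Tween-20. Apparent Kd is the median of filtered per-cluster curve fits to green signal normalised to red-channel RNA signal and control-cluster median Fmax.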

[1] = designed as: ON switch for flavin mononucleotide, no ligand
[2] = ligand present: flavin mononucleotide, designed as: ON switch for flavin mononucleotide
[3] = designed as: OFF switch for flavin mononucleotide, no ligand
[4] = ligand present: flavin mononucleotide, designed as: OFF switch for flavin mononucleotide

Sequence | apparent Kd [1] [nM] | apparent Kd [2] [nM] | apparent Kd [3] [nM] | apparent Kd [4] [nM]
ACAUGCAUAGCGAUAUGAUCGAGAGAUCAUGUCGCUAAAGUUAGAAGGACAUGAGGAUCACCCAUGUAGGAUAUGGGUGCAUGA | 641 | 48.7 |  | 
ACAUGGAAGCAGGAUAUGCUUGUAUAAUUGUUUGCAGAAGGGCUAACAUGAGGAUCACCCAUGUAAGAGGUCUA |  |  | 16.2 | 25.8
ACAUGGUAGUAGAAGGGUAUUACUUUAGAAUCAACCAUUAGUUUAUUUUAUACAGGAUAUGCUAACAUGAGGAUCACCCAUGUU |  |  | 10.4 | 8.25
ACAUUCUUUCGAGGAUAUCGGUGAUUAAUUUUACGAGAAGGCGAUUUAAGAUAUAAUAUUUUAGACAUGAGGAUCACCCAUGUA | 26.1 | 24.1 |  | 
ACAUUGUUACAGGAUAUCGUUGGUUUUAUCCUGCGAGAAGGGUAUACAUGAGGAUCACCCAUGUUAUCCUCAUU |  |  | 18.7 | 21.8
ACAUUUAAUACAGGAUAUGUAUGUAUACAAUAGAUUGGUUUUAUCACAUCAACAGAAGGGUAGAACAUGAGGAUCACCCAUGUA | 114 | 79.8 |  | 
ACAUUUGGAGGAUAUACCGCUAAGUCAAAUGCAGACCUCCCACAUGAGGAUCACCCAUGUAGAAGGUCAUCUGG |  |  | 17.1 | 17.6
ACCAUUUACUAAUUAUCUAUACAUGAGGAUCACCCAUGUUAAGAGGAUAUCAUCGUUCGCCGCGAUGAGAAGGCUUAGCAUUCG |  |  | 48.8 | 154
ACCUAUUUGGAGAAGGCCAGAAUGAUUAGGCUAAGGCGUGAUCCUGCAUGGAGGAUAUCCAAAACAUGAGGAUCACCCAUGUUC | 130 | 71.2 |  | 
ACCUCACAUGAGGAUCACCCAUGUCAGGAUAUACAAACCGUGAUAAGACACGGUCGUAGUAGAAGGGACUAUGG |  |  | 69.5 | 24.9
ACCUUACAUGAGGAUCACCCAUGUCAGGAUAUCUCGGGCGACCGAGGGCCGGCCGCCCAGAGAAGGGACGAGGA |  |  | 12.5 | 13.9
ACCUUACAUGAGGAUCACCCAUGUCAGGAUAUCUCGGGCGGCUGAGGACCAGCCGCCCAGAGAAGGGACGAGGA |  |  | 14.7 | 15.3
ACGACGAAAGUCGAACGAUGUACGAGAAGGACAUGAGGAUCACCCAUGUUAUCUGUUAUAGACAUGUAGGAUAUCGUACAUCGA |  |  | 8.25 | 26.8
ACGAUGUCAGGAUAUCGAUCACGGGUCUGAAGACACGUGUUUGAGAAGGGACAUGAGGAUCACCCAUGUGUCUC |  |  | 122 | 314
ACGCAUUGCCUUUGGUAGUGCGUUACAUGAGGAUCACCCAUGUAGGAUAUGGUAGGCAAAGCUUACCAGAAGGACAUGAUAAUU |  |  | 49.5 | 238
ACGCCCUGAGGAUAUCUUAUGCCGCACAUGAGGAUCACCCAUGUUCUCCUCCGGGCUCCGAGAGAAGGCAGGCCCA |  |  | 8.82 | 10.2
ACGCUUUGGGAGAAGGUACGUUAAUUAUUUUCCACAUGAGGAUCACCCAUGUAAGGAUAUCCCGGCGUGAAAUAGGCUACAGCA |  |  | 6.71 | 8.08
ACGCUUUGGGAGAAGGUACUUUAAAAUUUUUCCACAUGAGGAUCACCCAUGUAAGGAUAUCCCAUCGUUAAAUAUUCUACAGCA |  |  | 8.98 | 7.26
ACGGCUAACCCAGUUUGAAUCUCAAGAAGGGUACACUGGGCAAGGUACAUGAGGAUCACCCAUGUACAGGAUAUUGAGAUGAGA |  |  | 48.4 | 74
ACGGUGGUCACAGGAUAUCCGGCCCGCGUGCCUGGAGAAGGGUGACUCAGAACCACAUGAGGAUCACCCAUGUGCCUUGCCGUA | 92.1 | 31.9 |  | 
ACGGUGGUCACAGGAUAUCCGGCGCGCGUGCCUGGAGAAGGGUGACUCAGAACCACAUGAGGAUCACCCAUGUGCCUUGCCGUA | 169 | 49.2 |  | 
ACGGUUGGGACAGGAUAUGUAACCGGGAUUCUAGUUUCGUCCGUGACAUGAGGAUCACCCAUGUUACAGAAGGGUUCUAAAUCG |  |  | 189 | 234
ACGUAACGGUGCGCGAGUGGACGGAGAAGGCAGACAUGAGGAUCACCCAUGUGAGCCUGCUAUUCUGAGGAUAUCCGUCCGCAC |  |  | 38.9 | 254
ACGUCGAGCCAGAAGGCAACAUGAGGAUCACCCAUGUAGUCCGGCUCGUGUUGAGGAUAUGGCACCCGCGCUGAAGGCGCAGGU |  |  | 5.43 | 7.55
ACGUUUAAUACAGGAUAUGUUAAUAUACAAUAGAUUGGAUAUUACUUAAUUACAGAAGGGUAGAACAUGAGGAUCACCCAUGUA | 329 | 239 |  | 
ACUAAACGAGGAUAUACUGACAGGCCUCAGGCAUACAUCAAACAUGAGGAUCACCCAUGUAGAAGGCGUAAACU |  |  | 32.8 | 32.8
ACUAAUAAGUGAGGAUAUACAUAAUUCAUAUCAGUAGAAGGCACAAUCCUCUUUACAUGAGGAUCACCCAUGUUAUAUAUAUAA |  |  | 73.8 | 194
ACUAGAUGAGGAUAUACACAUUUUAGUGUUCCUCUAGAUUAACAUGAGGAUCACCCAUGUAGAAGGCAUCAUUU |  |  | 78.5 | 231

Sequence | apparent Kd [1] [nM] | apparent Kd [2] [nM] | apparent Kd [3] [nM] | apparent Kd [4] [nM]
ACUAGAUGAGGAUAUGCAUAUUUUCGUGUUCUUCUAGAUUAACAUGAGGAUCACCCAUGUAGAAGGCGUCAAUA |  |  | 16.1 | 18.9
ACUAGAUGAGGAUAUGCAUGUUUUCAUGUUCUUCUAGAUUAACAUGAGGAUCACCCAUGUAGAAGGCGUCUUUU |  |  | 21.4 | 32
ACUAUACGAGGAUAUACUGACAGGCCUCAGGCAUACAUCAAACAUGAGGAUCACCCAUGUAGAAGGCGUAUACU |  |  | 30.4 | 68.1
ACUAUACGAGGAUAUACUGUCAGGCCUCAGACAUAAAUAAGACAUGAGGAUCACCCAUGUAGAAGGCGUUUACU |  |  | 31.3 | 48
ACUAUACGAGGAUAUACUGUCGGGCCUCGGACAUACAUACGACAUGAGGAUCACCCAUGUAGAAGGCGUUUACU |  |  | 30.4 | 68.4
ACUCCUCCUGUUAGGAUAUGCAUCGGGCUUCCGCAGCAGAAGGAACAUGAGGAUCACCCAUGUCAAAUAAAAUC |  |  | 19.6 | 155
ACUCGGAGCUGGCGACAGAAGACAUGAGGAUCACCCAUGUAGAGAAGGAGCCCUGGGACCGGUGGCUAGGAUAUUUACAUCGGU |  |  | 6.9 | 12.3
ACUCUACAUGAGGAUCACCCAUGUCGAGCCCAUCAAGGAUAUGGGUCUUGAUCGCGGGUGCCAGAAGGUGAUGGUU | 43.9 | 47.1 |  | 
ACUGCCACAGGAUAUACGAAACUCUUGGGUUCCGCCGUGUGACAUGAGGAUCACCCAUGUAGAAGGGUGGCUUA |  |  | 606 | 416
ACUGGAGCAGGAUAUAUAUGACGUGCUUCGGCACGAAGAUCACAUGAGGAUCACCCAUGUAGAAGGGCUCCAGU |  |  | 106 | 813
ACUGGUCGAGGAUAUGCAUUCGUGCUUCGGCACGUAAGGUCACAUGAGGAUCACCCAUGUAGAAGGCGACCAGU |  |  | 18.2 | 36.9
ACUGUCCGAGAGAAGGGAACAUGAGGAUCACCCAUGUUACCUCACCUGGUGACGGAACUCCAAGUUCAGGAUAUCUCGAGCGGU |  |  | 4.72 | 6.53
ACUGUCGCGUGAGGAUAUGGUCUGCAGUGCUGACCAGAAGGCAUGUCGAUAGACAUGAGGAUCACCCAUGUGGUUAGGGCGGCU | 619 | 298 |  | 
ACUUAUGAAGGAUAUACUAGCGACAUGCACUCAACACACGCACAUGAGGAUCACCCAUGUAGAAGGUCAAACAU |  |  | 25.7 | 22.4
ACUUGUAAGCAGAAGGCAGUCAUAGUAUUCGUCAUGUAGACAUGAGGAUCACCCAUGUAUAGUACUGAGGAUAUGCUUCGAUAG |  |  | 19.3 | 21.7
AGAAACCGAGGAUAUACAUGAGGAUCACCCAUGUCAAGCGGCAUCUACCGAACCUUCUGUAGAAGGCGGAAAAC |  |  | 19.9 | 22.9
AGAAACUACGAGAAGGACAAAAAAGGUGCCGCAAACAUGAGGAUCACCCAUGUAGGAUAUCGUAGUUUCAGGAUCGUGAGAUCA |  |  | 16.5 | 98.3
AGACCCAUGACAUGAGAUGACAUGAGGAUCACCCAUGUUUACGAGGAUAUGUUGAUGAAACAUCAACAGAAGGUGUAAUGGGCU |  |  | 21.2 | 28.9
AGAGAGAGCACAGGAUAUCCGCGCACAUGUAGCGGAGAAGGGUGACCUUUUUGCACAUGAGGAUCACCCAUGUCCAGCACCACA | 39.7 | 21.7 |  | 
AGAGAGUGACAGAAGGGCAAGCUCGAAAGCGGAGAACGCGAACGAGCUUGCAGGAUAUGUUGAACAUGAGGAUCACCCAUGUCA | 7.79 | 6.41 |  | 
AGAGGACAUGAGGAUCACCCAUGUAAGGAUAUGCGGAGAGUUUGGAGAGGUCGGGUAGGCAGAAGGUACAGGAG |  |  | 65.1 | 91.7
AGAGUGAUUACCUCGGUCCCACAUGAGGAUCACCCAUGUAACAAGGAUAUCGCUCCAAAUGGAAGUGAGAAGGUGUCUCAUGUC |  |  | 27.8 | 42.2
AGAUAACACCAGAAGGACAUGAGGAUCACCCAUGUAGGAUAUGGGCAUCACUCGAGAAAGAAAAGACCAAGUGGACACAUGGUC | 147 | 11 |  | 
AGAUACAACCAGAAGGACAUGAGGAUCACCCAUGUAGGAUAUGGGUUACACGUGCCUGGGAAGUGUAACGACGCUACGAAGAGU | 31.4 | 8.3 |  | 
AGAUACAGGCAGAAGGGUUGGUAAGUUGGGUCAACAGGAUAUGCCUCUGUGACAUGAGGAUCACCCAUGUUACCAAACAGUCUU | 583 | 49.5 |  | 
AGAUAGCGAAUAGUAAUAAAAGUACAGGAUAUGUUACAUGAGGAUCACCCAUGUAUUGGGUAAGAACAGAAGGGUACGCUAGAG |  |  | 144 | 123
AGAUCUACAGGAUAUACAUGAAAGAUCAUCAUGACCCUUCAACAUGAGGAUCACCCAUGUAGAAGGGUAGAUCA |  |  | 27.7 | 13.5
